Results taken from ChEMBL document CHEMBL2346664, “Synthesis, characterization and in vitro anticancer evaluation of novel 1,2,4-triazolin-3-one derivatives” (2013).

How the values were obtained:
Format in all cases: functional
HOP-62 = assay: Growth inhibition of human HOP62 cells assessed as cell growth at 10 '-5 M after 48 hrs by sulforhodamine B assay; settings: HOP-62, 48 h, read-out: Activity
HL-60(TB) = assay: Growth inhibition of human HL-60(TB) cells assessed as cell growth at 10 '-5 M after 48 hrs by sulforhodamine B assay; settings: HL-60, 48 h, read-out: Activity
How it was run: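 Five-dose NCI protocol with final concentrations of 0.01–100 µM and drug diluted from a DMSO stock (400× the top concentration) in medium with gentamicin. Cells were pre-incubated 24 h, then exposed 48 h at 37 °C. Suspension cells were fixed with 16% final TCA, SRB-stained and read at 515 nm. Percentage growth at each level was [(Ti−Tz)/(C−Tz)]×100, or [(Ti−Tz)/Tz]×100 when Ti < Tz.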

RXF 393 = assay: Growth inhibition of human RXF393 cells assessed as cell growth at 10 '-6 M after 48 hrs by sulforhodamine B assay; settings: RXF 393, 48 h, read-out: Activity
OVCAR-5 = assay: Growth inhibition of human OVCAR5 cells assessed as cell growth at 10 '-6 M after 48 hrs by sulforhodamine B assay; settings: OVCAR-5, 48 h, read-out: Activity
UACC-62 = assay: Growth inhibition of human UACC62 cells assessed as cell growth at 10 '-6 M after 48 hrs by sulforhodamine B assay; settings: UACC-62, 48 h, read-out: Activity
MDA-MB-435 = assay: Growth inhibition of human MDA-MB-435 cells assessed as cell growth at 10 '-6 M after 48 hrs by sulforhodamine B assay; settings: MDA-MB-435, 48 h, read-out: Activity
Malme-3M [1] = assay: Growth inhibition of human MALME-3M cells assessed as cell growth at 10 '-6 M after 48 hrs by sulforhodamine B assay; settings: read-out: Activity
SN12C = assay: Growth inhibition of human SN12C cells assessed as cell growth at 10 '-4 M after 48 hrs by sulforhodamine B assay; settings: read-out: Activity
UO-31 [2] = assay: Growth inhibition of human UO31 cells assessed as cell growth at 10 '-7 M after 48 hrs by sulforhodamine B assay; settings: UO-31, 48 h, read-out: Activity
CAKI-1 = assay: Growth inhibition of human CAKI-1 cells assessed as cell growth at 10 '-7 M after 48 hrs by sulforhodamine B assay; settings: CAKI-1, 48 h, read-out: Activity
How it was run: (§1)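 Percent growth at each of the five concentrations of the 48 h continuous-exposure NCI SRB screen. Drug stocks were in DMSO at 400× the top final concentration and diluted in medium with gentamicin. Growth was calculated as [(Ti-Tz)/(C-Tz)]×100 when Ti ≥ Tz, or [(Ti-Tz)/Tz]×100 when Ti < Tz. Tz plates were fixed at drug addition; untreated wells served as control. Absorbance was read at 515 nm.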

Malme-3M [3] = assay: Growth inhibition of human MALME-3M cells assessed as cell growth at 10 '-4 M after 48 hrs by sulforhodamine B assay; settings: read-out: Activity
SF-295 = assay: Growth inhibition of human SF295 cells assessed as cell growth at 10 '-4 M after 48 hrs by sulforhodamine B assay; settings: SF-295, 48 h, read-out: Activity
K562 = assay: Growth inhibition of human K562 cells assessed as cell growth at 10 '-8 M after 48 hrs by sulforhodamine B assay; settings: K562, 48 h, read-out: Activity
TK-10 = assay: Growth inhibition of human TK10 cells after 48 hrs by sulforhodamine B assay; settings: TK-10, 48 h
ACHN = assay: Growth inhibition of human ACHN cells after 48 hrs by sulforhodamine B assay
How it was run: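 NCI 60-cell-line five-dose screen at 0.01, 0.1, 1, 10 and 100 µM final. Cells were plated at 5,000–40,000/well and grown 24 h at 37 °C, 5% CO2, then exposed to drug continuously for 48 h. Adherent cells were fixed with cold TCA (10% final) and stained with SRB; absorbance read at 515 nm. GI50 is the concentration where [(Ti-Tz)/(C-Tz)]×100 = 50, with Tz plates fixed at drug addition.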

NCI-H522 = assay: Growth inhibition of human NCI-H522 cells assessed as cell growth at 10 '-4 M after 48 hrs by sulforhodamine B assay; settings: NCI-H522, 48 h, read-out: Activity
MDA-MB-468 = assay: Growth inhibition of human MDA-MB-468 cells assessed as cell growth at 10 '-5 M after 48 hrs by sulforhodamine B assay; settings: MDA-MB-468, 48 h, read-out: Activity
UO-31 [4] = assay: Growth inhibition of human UO31 cells assessed as cell growth at 10 '-5 M after 48 hrs by sulforhodamine B assay; settings: UO-31, 48 h, read-out: Activity
SNB-19 = assay: Growth inhibition of human SNB19 cells after 48 hrs by sulforhodamine B assay; settings: SNB-19, 48 h
HCT-116 = assay: Growth inhibition of human HCT116 cells after 48 hrs by sulforhodamine B assay; settings: HCT-116, 48 h
How it was run: (§2)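 NCI 60-cell-line five-dose screen. Cells were plated at 5,000–40,000/well by doubling time and grown 24 h at 37 °C, 5% CO2. Time-zero plates were TCA-fixed. Drug from DMSO stock was tested at 0.01, 0.1, 1, 10 and 100 µM final for 48 h continuous exposure. Read-out was SRB at 515 nm. GI50 is the concentration giving 50% reduction in net protein increase versus untreated control.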

COLO 205 = assay: Growth inhibition of human COLO205 cells after 48 hrs by sulforhodamine B assay; settings: COLO 205, 48 h; how it was run: as §2
A549 = assay: Growth inhibition of human A549 cells assessed as cell growth at 10 '-7 M after 48 hrs by sulforhodamine B assay; settings: A549, 48 h, read-out: Activity; how it was run: as §1
RPMI-8226 = assay: Growth inhibition of human RPMI8226 cells assessed as cell growth at 10 '-7 M after 48 hrs by sulforhodamine B assay; settings: RPMI-8226, 48 h, read-out: Activity
UACC-257 = assay: Growth inhibition of human UACC257 cells assessed as cell growth at 10 '-5 M after 48 hrs by sulforhodamine B assay; settings: UACC-257, 48 h, read-out: Activity
M14 = assay: Growth inhibition of human M14 cells assessed as cell growth at 10 '-5 M after 48 hrs by sulforhodamine B assay; settings: M14, 48 h, read-out: Activity
KM12 = assay: Growth inhibition of human KM12 cells assessed as cell growth at 10 '-8 M after 48 hrs by sulforhodamine B assay; settings: KM12, 48 h, read-out: Activity
[5] = read-out: LD50 (the source's name)

Cc1cc(=O)oc2cc(OCCn3c(C)nn(-c4ccc(Cl)cc4)c3=O)ccc12
growth at 10 µM (HOP-62): 8%
growth at 10 µM (HL-60(TB)): -1%
growth at 1 µM (RXF 393): 75%
growth at 1 µM (OVCAR-5): 89%
growth at 1 µM (UACC-62): 61%
growth at 1 µM (MDA-MB-435): -8%
growth at 1 µM (Malme-3M [1]): 82%
growth at 100 µM (SN12C): 37%
growth at 0.1 µM (UO-31 [2]): 83%
growth at 0.1 µM (CAKI-1): 92%
growth at 100 µM (Malme-3M [3]): 41%
growth at 100 µM (SF-295): 16%
growth at 0.01 µM (K562): 107%
GI50 (TK-10): 1340 nM
TGI (TK-10): 8840 nM
CC50 (TK-10; [5]): > 1000 nM
GI50 (ACHN): 5590 nM
TGI (ACHN): > 1000 nM
CC50 (ACHN; [5]): > 1000 nM
growth at 100 µM (NCI-H522): -22%
growth at 10 µM (MDA-MB-468): 15%
growth at 10 µM (UO-31 [4]): 51%
GI50 (SNB-19): 5370 nM
TGI (SNB-19): > 1000 nM
CC50 (SNB-19; [5]): > 1000 nM
GI50 (HCT-116): 3570 nM
TGI (HCT-116): > 1000 nM
CC50 (HCT-116; [5]): > 1000 nM
GI50 (COLO 205): 2390 nM
TGI (COLO 205): 7340 nM
CC50 (COLO 205; [5]): > 1000 nM
growth at 0.1 µM (A549): 98%
growth at 0.1 µM (RPMI-8226): 97%
growth at 10 µM (UACC-257): 40%
growth at 10 µM (M14): 22%
growth at 0.01 µM (KM12): 104%
